The record followed here is ChEMBL document CHEMBL1128352, “Substituted (1,2-diarylethyl)amide acyl-CoA:cholesterol acyltransferase inhibitors: effect of polar groups on in vitro and in vivo activity” (J Med Chem, 1995).

What is called IC50 is the concentration needed to halve the response being measured. A high value points to weaker potency in that assay. Usually ED50 stands for the dose at which the effect has come halfway, by size or by number of responders. Broadly, the inhibition is the share of the control response that was lost under treatment. A lower inhibition goes with a weak effect.

Assay [1] concerns Cricetinae gen. sp. The assay can be described thus: In vivo effect on cholesteryl esters level of cholesterol-fed hamsters at a dose of 50 mg/kg per oral. It counts as functional. Summed up: (§1)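 Male golden Syrian hamsters (100–125 g) were fed a high-cholesterol diet for 7 days. Compound was given by oral gavage in 0.2 mL corn oil/day. Liver lipids were Folch-extracted and hepatic cholesteryl ester measured by HPLC. Results are given as percent change versus cholesterol-fed controls dosed with vehicle alone.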

Assay [2] has as its target T1, Sterol O-acyltransferase 1 (Rattus norvegicus, UniProt O70536).
T1 sequence (O70536 whole entry): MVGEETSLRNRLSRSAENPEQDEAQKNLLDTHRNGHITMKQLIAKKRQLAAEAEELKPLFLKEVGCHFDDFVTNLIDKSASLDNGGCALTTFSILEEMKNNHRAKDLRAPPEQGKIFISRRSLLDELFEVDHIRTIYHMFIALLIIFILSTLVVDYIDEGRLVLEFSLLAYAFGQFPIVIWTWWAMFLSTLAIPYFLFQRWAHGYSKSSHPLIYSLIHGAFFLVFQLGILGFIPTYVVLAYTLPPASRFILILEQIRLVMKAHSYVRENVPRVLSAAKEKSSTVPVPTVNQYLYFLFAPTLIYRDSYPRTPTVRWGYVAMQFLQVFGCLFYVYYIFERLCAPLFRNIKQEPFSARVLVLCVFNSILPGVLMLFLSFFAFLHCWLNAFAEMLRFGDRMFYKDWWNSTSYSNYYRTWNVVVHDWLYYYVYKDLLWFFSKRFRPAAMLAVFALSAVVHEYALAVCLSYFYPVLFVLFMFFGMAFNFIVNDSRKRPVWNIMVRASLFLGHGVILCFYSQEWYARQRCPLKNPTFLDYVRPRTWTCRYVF
The assay can be described thus: In vitro inhibition of acyl coenzyme A:cholesterol acyltransferase 1, rat liver microsomal assay. Summed up: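 Compound added from DMSO stock and preincubated 15 min at 37 °C. [³H]oleoyl-CoA (10 µM final, 1 µCi) then added for 15 min at 37 °C. Cholesteryl [³H]oleate separated by silica TLC and counted by liquid scintillation.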
(In general: Liver microsomes are vesicles of endoplasmic reticulum, rich in cytochrome P450 enzymes.)

Assay [3] relates to Cricetinae gen. sp. The assay can be described thus: In vivo effect on serum cholesterol level of cholesterol-fed hamsters at a dose of 50 mg/kg per oral. Type of assay: functional.
Assay [4] deals with Cricetinae gen. sp. The assay can be described thus: In vivo effect on cholesteryl esters in cholesterol-fed hamsters at a dose of 50(mpk). Type of assay: functional. In a few lines: as §1
Assay [5] relates to Cricetinae gen. sp. The assay can be described thus: In vivo dose effecting the cholesteryl esters in cholesterol-fed hamsters at a dose of 50(mpk). It counts as functional.
Assay [6] concerns Cricetinae gen. sp. The assay can be described thus: In vivo effect on serum cholesterol level of cholesterol-fed hamsters at a dose of 50(mpk). It counts as functional.
Assay [7] deals with T2, Sterol O-acyltransferase 1 (Rattus norvegicus) (UniProt O70536).
T2 sequence (whole entry): T1 sequence (O70536 whole entry)
The assay is described as follows: In vitro ability of compound to inhibit Acyl coenzyme A:cholesterol acyltransferase 1 using rat liver microsomal assay. The conditions noted are these: concentration not given here. Summed up: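 Rat liver microsomes (12.5 µg protein) in 0.1 M potassium phosphate with 2 mM DTT, pH 7.4, and 90 µM fatty-acid-free BSA. Compound added from DMSO stock and preincubated 15 min at 37 °C. [³H]oleoyl-CoA (10 µM final, 1 µCi) then added for 15 min at 37 °C. Cholesteryl [³H]oleate separated by silica TLC and counted by liquid scintillation.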

The test system of assay [8] is Cricetinae gen. sp. The assay is described as follows: In vivo effect on serum cholesterol level of cholesterol-fed hamsters at a dose of 100(mpk). Type of assay: functional.
Assay [9] deals with Cricetinae gen. sp. The assay is described as follows: In vivo effect on cholesteryl esters in cholesterol-fed hamsters at a dose of 100(mpk). It counts as functional. In a few lines: as §1

On to `CCCCCCCn1ccnc1CC(NC(=O)C(c1ccccc1)c1ccccc1)c1ccccc1` (configuration not stated), for which the Change in assay [1] and in [3] was 0% throughout. Besides, the concentration for half-maximal inhibition (IC50) in assay [2] worked out at 5000 nM.

`O=C(O)c1ccc(C(Cc2ccccc2)NC(=O)C(c2ccccc2)c2ccccc2)cc1` (configuration not stated): the Change in assay [1] and in assay [3] was 0% each time. The compound also showed a half-maximal inhibitory concentration (IC50) in [2] of 10000 nM.

In turn, `O=C(NC(Cc1ncc[nH]1)c1ccccc1)C(c1ccccc1)c1ccccc1` (configuration not stated) gave an IC50 in assay [2] of more than 10000 nM.

Take `CCCCCCCCCCC(C)(C)C(=O)Nc1c(OC)cc(OC)cc1OC` [CL-976]: the values for the Change in [4] and in [6] were -67% and -10%, respectively. This compound also registered a 50% effective dose (ED50) in assay [5] of 20 mg/kg.

With `COc1cccc(C(Cc2ccccc2)NC(=O)C(c2ccccc2)c2ccccc2)c1` (configuration not stated), the Change in assay [1] and in assay [3] was 0% each time. Further, in assay [2], the IC50 was 1500 nM.

Take `C[Si](C)(C)CCOCn1ccnc1CC(NC(=O)C(c1ccccc1)c1ccccc1)c1ccccc1` (configuration not stated): the Change was -24% in [1] and 0% in assay [3]. The compound also returned a half-maximal inhibitory concentration (IC50) in assay [2] of 5000 nM.

On to `O=C(NC(Cc1ccc(O)cc1)c1ccccc1)C(c1ccccc1)c1ccccc1` (configuration not stated), for which the Change in assay [1] and in assay [3] was 0% throughout. This compound also gave an IC50 in assay [2] of 800 nM.

Turning to `C[Si](C)(C)CCOCn1ccnc1C(Cc1ccccc1)NC(=O)C(c1ccccc1)c1ccccc1` (configuration not stated), the half-inhibitory concentration (IC50) in assay [2] is more than 10000 nM.

Consider `Nc1ccc(CC(NC(=O)C(c2ccccc2)c2ccccc2)c2ccccc2)cc1` (racemic), for which the Change is reported as -60% in assay [4] and -13% in assay [6]. For the same compound, the 50% effective dose (ED50) in assay [5] came to 21 mg/kg.

As to `O=C(NC(Cc1ccccc1)c1cccc(O)c1)C(c1ccccc1)c1ccccc1` (configuration not stated), the Change in assay [1] is -19%; in assay [3] it was -17%. In assay [7], this compound returned an inhibition of 88%.

Take `O=C(NC(Cn1ccnc1)c1ccccc1)C(c1ccccc1)c1ccccc1` (configuration not stated): the Change in assay [1] and in assay [3] was 0% throughout. The same compound showed a 50% inhibitory concentration (IC50) in assay [2] of 3500 nM.

As for `O=C(NC(Cc1ccc(O)cc1)c1ccc(O)cc1)C(c1ccccc1)c1ccccc1` (configuration not stated), the Change is -40% in [1] and -20% in [3]. The compound further had an inhibition in assay [7] of 97%.

In the case of `O=C(NC(Cc1ccccc1)c1ccccc1)C(c1ccccc1)c1ccccc1` (configuration not stated), the Change is recorded as -15% in [4] and 0% in [6]. Also, the half-inhibitory concentration (IC50) in assay [2] was found to be 460 nM.

Take `COc1ccc(CC(NC(=O)C(c2ccccc2)c2ccccc2)c2ccccc2)cc1` (configuration not stated): the Change was -65% in assay [1] and -14% in assay [3]. Moreover, 1600 nM corresponded to half-maximal inhibition in assay [2] (IC50).

`O=C(NC(Cc1ccccc1)c1ccc(O)cc1)C(c1ccccc1)c1ccccc1` (configuration not stated): the Change in assay [1] is given as -69%; in assay [3], -14%. In [2], this compound gave an IC50 of 1000 nM.

Regarding `O=C(NC(Cc1ccccc1)c1cc[n+]([O-])cc1)C(c1ccccc1)c1ccccc1` (configuration not stated), the values for the Change in assay [1] and in [3] were -28% and 0%, respectively. This compound came in with a concentration for half-maximal inhibition (IC50) in [2] of more than 10000 nM.

Consider `Nc1cccc(CC(NC(=O)C(c2ccccc2)c2ccccc2)c2ccccc2)c1` (configuration not stated), for which the Change in [1] is -31%; in assay [3], -15%. The compound also yielded an IC50 in [2] of 5000 nM.

In assay [2], `O=C(NC(Cc1ccccc1)c1ncc[nH]1)C(c1ccccc1)c1ccccc1` (configuration not stated) registered an IC50 of more than 10000 nM.

In the case of `Nc1ccc(C(Cc2ccccc2)NC(=O)C(c2ccccc2)c2ccccc2)cc1` (configuration not stated), the Change was -24% in [1] and 0% in assay [3]. In assay [2], this compound returned an IC50 of 2800 nM.

Consider `COc1ccccc1C(Cc1ccccc1)NC(=O)C(c1ccccc1)c1ccccc1` (configuration not stated), for which the Change in assay [1] was -51%; in assay [3], 0%. Moreover, half-maximal inhibition in [2] (IC50) was put at 1800 nM.

With `COc1ccc(CC(NC(=O)C(c2ccccc2)c2ccccc2)c2ccc(OC)cc2)cc1` (configuration not stated), the Change in assay [1] was -32%; in [3], 0%. This compound showed an IC50 in assay [2] of more than 10000 nM.

Regarding `O=C(NC(Cc1ccncc1)c1ccccc1)C(c1ccccc1)c1ccccc1` (configuration not stated), the Change in assay [1] was -52%; in assay [3] it was -10%. The IC50 in [2] was 1800 nM.

Turning to `CS(=O)(=O)Nc1ccc(CC(NC(=O)C(c2ccccc2)c2ccccc2)c2ccccc2)cc1` (configuration not stated), the Change in assay [1] is reported as -32%; in [3], -17%. In assay [2], the half-inhibitory concentration (IC50) came to 360 nM.

Turning to `O=C(O)c1ccc(CC(NC(=O)C(c2ccccc2)c2ccccc2)c2ccccc2)cc1` (configuration not stated), the half-inhibitory concentration (IC50) in assay [2] was more than 10000 nM.

As to `Nc1ccc(CC(NC(=O)C(c2ccccc2)c2ccccc2)c2ccccc2)cc1` (single isomer, unassigned; (-)), the results for the Change in assay [1] and in assay [3] were -81% and 0%, respectively.

On to `COc1ccc(C(Cc2ccccc2)NC(=O)C(c2ccccc2)c2ccccc2)cc1` (configuration not stated), for which the figures for the Change in assay [1] and in assay [3] were -69% and -14%, respectively. The half-inhibitory concentration (IC50) in [2] came out at 1500 nM.

On to `CCCCCCCC/C=C\CCCCCCC(C)(C)C(=O)NC(Cc1ccc(N)cc1)c1ccccc1` (configuration not stated), for which the values for the Change in assay [8] and in [9] were -24% and -54%, respectively. The IC50 in assay [2] is 360 nM.

For `CCCCCCCCCC[Si](C)(C)CCC(=O)NC(Cc1ccc(C)cc1)c1ccccc1` (configuration not stated), the Change in [8] is -5%; in assay [9], 0%. In addition, half-maximal inhibition in [2] (IC50) required 300 nM.

Regarding `COc1ccc(CC(NC(=O)C(c2ccccc2)c2ccccc2)c2ccccc2)cc1OC` (configuration not stated), the Change in assay [1] is -26%; in [3], -21%. Moreover, in assay [2], the IC50 was found to be 500 nM.

Take `CCCCCCCN(Cc1ccc(CC(C)(C)C)cc1)C(=O)Nc1ccc(F)cc1F` [CL-277082]: the Change is -85% in [4] and -29% in assay [6]. For the same compound, in [5], the 50% effect level (ED50) was put at a dose of 15 mg/kg.

Turning to `COc1ccc(CC(NC(=O)C(c2ccccc2)c2ccccc2)c2cccc(OC)c2)cc1` (configuration not stated), the Change in assay [1] was 0%; in [3], -20%. The compound further registered an IC50 in [2] of 2400 nM.

In the case of `CC(=O)Nc1ccc(CC(NC(=O)C(c2ccccc2)c2ccccc2)c2ccccc2)cc1` (configuration not stated), the Change in assay [1] is listed as 0%; in assay [3], -12%. This compound also showed an IC50 in [2] of 350 nM.

For the compound `CCCCCCCC/C=C\CCCCCCCC(=O)NC(Cc1ccccc1)c1ccccc1` (configuration not stated), the results for the Change in [8] and in assay [9] were -4% and -23%, respectively.

As to `O=C(NC(Cc1ccccc1)c1ccncc1)C(c1ccccc1)c1ccccc1` (configuration not stated), the Change in assay [1] is on record as -29%; in [3], -13%. In assay [2], it took 2300 nM to reach half-maximal inhibition (IC50).

Consider `Nc1ccc(CC(NC(=O)C(c2ccccc2)c2ccccc2)c2ccccc2)cc1` (stereo in doubt; (+)-5), for which the Change in assay [1] was 0%.

Turning to `O=C(NC(Cc1ccccc1)c1cccnc1)C(c1ccccc1)c1ccccc1` (configuration not stated), the Change in [1] is listed as 0%; in [3] it was -9%. The compound also returned a 50% inhibitory concentration (IC50) in [2] of 4000 nM.

`COC(=O)c1ccc(CC(NC(=O)C(c2ccccc2)c2ccccc2)c2ccccc2)cc1` (configuration not stated) registered a half-inhibitory concentration (IC50) in [2] of more than 10000 nM.
